Measurements: ChEMBL document CHEMBL1134797, “Synthesis and structural studies of aza analogues of functionalized amino acids: new anticonvulsant agents” (2001)

Assays:
[1] = Protective index (TD50/ED50) value of the compound; assay type: functional
How it was run: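 Protective index taken as rotorod TD50 divided by maximal electroshock ED50, both in mg/kg and both from dose–effect data at the time of peak effect.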

Rattus norvegicus [2] = experiment: Evaluated against Maximal electroshock seizure test in rat after po administration
Mus musculus [3] = experiment: Evaluated against Maximal electroshock seizure test in mice after ip administration; assay type: functional
How it was run: (§1)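 Given intraperitoneally to mice. […] Seizure protection scored in the maximal electroshock test or against subcutaneous pentylenetetrazole (Metrazol). Neurologic toxicity scored on the rotorod.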

Mus musculus [4] = experiment: Tested against subcutaneous pentylenetetrazole (Metrazol) seizure test in mice after ip administration; assay type: functional; how it was run: as §1
Rattus norvegicus [5] = experiment: Evaluated against neurological toxicity determined from the rotarod test in rat after po administration
Mus musculus [6] = experiment: Evaluated against neurological toxicity determined from the rotarod test in mice after ip administration; assay type: functional; how it was run: as §1

| Compound | PI [1] | ED50 (Rattus norvegicus [2]) [mg/kg] | ED50 (Mus musculus [3]) [mg/kg] | ED50 (Mus musculus [4]) [mg/kg] | TD50 (Rattus norvegicus [5]) [mg/kg] | TD50 (Mus musculus [6]) [mg/kg] |
| --- | --- | --- | --- | --- | --- | --- |
| CC(=O)NN(C)C(=O)NCc1ccccc1 | > 5.6 | > 30 | 89 | >300 | > 30 | > 500 |
| CC(=O)NNC(=O)NCc1ccccc1 |  | 95 | > 100 | >300 | > 160 | > 160 |
| CCC1(c2ccccc2)C(=O)NC(=O)NC1=O [PHENOBARBITAL] | 3.1 |  | 22 |  |  | 69 |
| CC(=O)NN(C(=O)NCc1ccccc1)c1ncccn1 |  | ~30 | > 100 | >300 | > 30 | > 100 |
| O=C1NC(=O)C(c2ccccc2)(c2ccccc2)N1 [PHENYTOIN] | 6.6 | 23 | 6.5 |  |  | 43 |
| CCCC(CCC)C(=O)O [VALPROIC ACID] | 1.3 | 400 | 290 |  |  | 480 |
| CC(=O)NN(C(=O)NCc1ccccc1)c1ccccn1 |  | < 30 | > 30 | >100 | > 30 | > 100 |
| CC(=O)NN(C(=O)NCc1ccccc1)c1nccs1 | 5.4 | 6.2 | 22 | >200 | > 250 | 120 |
| CC(=O)NN(C(=O)NCc1ccccc1)c1ccccc1 |  | > 30 | > 30 | >300 | > 30 | > 100 |
